Results on one compound are retold here after ChEMBL document CHEMBL1132314, “Synthesis and amyloid binding properties of rhenium complexes: preliminary progress toward a reagent for SPECT imaging of Alzheimer's disease brain” (J Med Chem, 1999).

A short description of data set [1]: Apparent dissociation constant was measured at 110 mM salt. In outline: (§1)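 Synthetic Aβ40 fibrils (50 µM total Aβ40 stock, 20 µL added to 180 µL probe solution) were incubated with probe at 2–18 µM final in pH 7.4 10 mM phosphate, with 100 or 0 mM NaCl. Stocks for the Re complexes were in methanol, ≤3 vol % final. The mixture was held 1 h at 25 °C, then fibrils were pelleted by centrifugation.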

Data set [2] can be described thus: Partition coefficient (P). The conditions noted are these: octanol/water.
Data set [3] is described as follows: Apparent dissociation constant was measured at 10 mM salt. In short, it runs like this:
as §1

A short description of data set [4]: Bmax value was measured on A-beta-40 fibrils at high salt. In short, it runs like this:
as §1

A short description of data set [5]: max value was measured on A-beta-40 fibrils at low salt. In short, it runs like this:
as §1

On to `Nc1c(/N=N/c2ccc(-c3ccc(/N=N/c4cc(S(=O)(=O)O)c5ccccc5c4N)cc3)cc2)cc(S(=O)(=O)O)c2ccccc12` [CONGO RED], for which the Kd in data set [1] worked out at 1500 nM; in data set [3] it was 1100 nM. The P in data set [2] worked out at 0.16. Moreover, the Bmax in data set [4] turned out to be 2.6; in data set [5], 0.6.
